These results are taken from ChEMBL document CHEMBL3351463, “Methyl effect in azumamides provides insight into histone deacetylase inhibition by macrocycles” (J Med Chem, 2014).

A word on the Ki: it is a measure of affinity in units of concentration, obtained from inhibition or displacement. As a reminder, the inhibition is how much of the control response was suppressed. By GI50 is commonly meant the concentration giving 50% growth inhibition. A higher GI50 goes with lower sensitivity of the cells.

The structures appear in SMILES notation. Active and inactive are the calls of the source. The rule behind the calls is not given here.

For one assay, the target named is Histone deacetylase 1 (Homo sapiens, UniProt Q13547). Description: Inhibition of human recombinant HDAC1 using [Ac-Leu-Gly-Lys(Ac)-AMC substrate incubated for 15 to 30 mins.
Chain of Histone deacetylase 1 (Q13547 whole entry): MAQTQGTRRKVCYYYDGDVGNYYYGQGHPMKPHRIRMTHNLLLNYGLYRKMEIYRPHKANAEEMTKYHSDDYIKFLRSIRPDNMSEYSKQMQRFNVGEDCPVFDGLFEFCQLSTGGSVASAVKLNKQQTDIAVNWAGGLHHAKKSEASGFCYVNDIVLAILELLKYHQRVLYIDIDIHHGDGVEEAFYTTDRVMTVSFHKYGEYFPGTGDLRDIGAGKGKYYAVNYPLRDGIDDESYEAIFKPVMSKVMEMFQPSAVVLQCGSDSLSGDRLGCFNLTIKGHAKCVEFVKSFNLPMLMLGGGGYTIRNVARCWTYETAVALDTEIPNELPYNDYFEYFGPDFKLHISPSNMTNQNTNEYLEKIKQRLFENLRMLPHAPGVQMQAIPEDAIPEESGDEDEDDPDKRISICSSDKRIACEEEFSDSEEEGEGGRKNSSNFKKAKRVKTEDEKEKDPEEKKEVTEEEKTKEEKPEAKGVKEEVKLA
In the next assay the target is Histone deacetylase 2 (Homo sapiens, UniProt Q92769). Description: Inhibition of human recombinant HDAC2 using [Ac-Leu-Gly-Lys(Ac)-AMC substrate incubated for 15 to 30 mins.
Chain of Histone deacetylase 2 (Q92769 whole entry): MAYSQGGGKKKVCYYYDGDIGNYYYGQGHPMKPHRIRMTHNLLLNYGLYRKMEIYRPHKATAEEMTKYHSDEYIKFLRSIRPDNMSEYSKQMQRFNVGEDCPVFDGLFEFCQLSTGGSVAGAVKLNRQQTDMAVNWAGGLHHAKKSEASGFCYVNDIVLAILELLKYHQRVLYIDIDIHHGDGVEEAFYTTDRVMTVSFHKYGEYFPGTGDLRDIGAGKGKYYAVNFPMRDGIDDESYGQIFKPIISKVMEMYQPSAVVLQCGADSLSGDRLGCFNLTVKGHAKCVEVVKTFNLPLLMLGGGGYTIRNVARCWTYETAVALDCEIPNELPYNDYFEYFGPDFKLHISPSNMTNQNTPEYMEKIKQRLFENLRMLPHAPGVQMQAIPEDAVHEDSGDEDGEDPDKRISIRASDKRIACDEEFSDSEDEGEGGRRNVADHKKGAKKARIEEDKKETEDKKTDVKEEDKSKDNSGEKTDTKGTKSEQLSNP
The next assay addresses Histone deacetylase 3 (Homo sapiens, UniProt O15379). Description: Inhibition of human recombinant HDAC3 using [Ac-Leu-Gly-Lys(Ac)-AMC substrate incubated for 15 to 30 mins.
A further assay addresses T1, Histone deacetylase 8 (Homo sapiens, UniProt Q9BY41).
T1 sequence (Q9BY41 whole entry): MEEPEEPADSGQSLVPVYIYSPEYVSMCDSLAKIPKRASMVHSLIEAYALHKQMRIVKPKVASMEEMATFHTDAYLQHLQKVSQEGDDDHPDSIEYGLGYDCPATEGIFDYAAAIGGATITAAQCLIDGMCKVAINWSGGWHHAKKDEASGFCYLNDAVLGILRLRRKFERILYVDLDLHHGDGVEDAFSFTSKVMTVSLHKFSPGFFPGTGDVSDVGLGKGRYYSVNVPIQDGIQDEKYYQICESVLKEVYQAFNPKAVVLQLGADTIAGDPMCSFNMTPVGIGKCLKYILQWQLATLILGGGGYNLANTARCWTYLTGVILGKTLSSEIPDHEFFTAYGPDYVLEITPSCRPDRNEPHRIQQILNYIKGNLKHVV
Briefly: Inhibition of human recombinant HDAC8 using [Ac-Leu-Gly-Lys(Ac)-AMC substrate incubated for 15 to 30 mins.

Assay [1] concerns the target T2, Protein deacetylase HDAC6 (Homo sapiens, UniProt Q9UBN7).
T2 sequence (Q9UBN7 whole entry): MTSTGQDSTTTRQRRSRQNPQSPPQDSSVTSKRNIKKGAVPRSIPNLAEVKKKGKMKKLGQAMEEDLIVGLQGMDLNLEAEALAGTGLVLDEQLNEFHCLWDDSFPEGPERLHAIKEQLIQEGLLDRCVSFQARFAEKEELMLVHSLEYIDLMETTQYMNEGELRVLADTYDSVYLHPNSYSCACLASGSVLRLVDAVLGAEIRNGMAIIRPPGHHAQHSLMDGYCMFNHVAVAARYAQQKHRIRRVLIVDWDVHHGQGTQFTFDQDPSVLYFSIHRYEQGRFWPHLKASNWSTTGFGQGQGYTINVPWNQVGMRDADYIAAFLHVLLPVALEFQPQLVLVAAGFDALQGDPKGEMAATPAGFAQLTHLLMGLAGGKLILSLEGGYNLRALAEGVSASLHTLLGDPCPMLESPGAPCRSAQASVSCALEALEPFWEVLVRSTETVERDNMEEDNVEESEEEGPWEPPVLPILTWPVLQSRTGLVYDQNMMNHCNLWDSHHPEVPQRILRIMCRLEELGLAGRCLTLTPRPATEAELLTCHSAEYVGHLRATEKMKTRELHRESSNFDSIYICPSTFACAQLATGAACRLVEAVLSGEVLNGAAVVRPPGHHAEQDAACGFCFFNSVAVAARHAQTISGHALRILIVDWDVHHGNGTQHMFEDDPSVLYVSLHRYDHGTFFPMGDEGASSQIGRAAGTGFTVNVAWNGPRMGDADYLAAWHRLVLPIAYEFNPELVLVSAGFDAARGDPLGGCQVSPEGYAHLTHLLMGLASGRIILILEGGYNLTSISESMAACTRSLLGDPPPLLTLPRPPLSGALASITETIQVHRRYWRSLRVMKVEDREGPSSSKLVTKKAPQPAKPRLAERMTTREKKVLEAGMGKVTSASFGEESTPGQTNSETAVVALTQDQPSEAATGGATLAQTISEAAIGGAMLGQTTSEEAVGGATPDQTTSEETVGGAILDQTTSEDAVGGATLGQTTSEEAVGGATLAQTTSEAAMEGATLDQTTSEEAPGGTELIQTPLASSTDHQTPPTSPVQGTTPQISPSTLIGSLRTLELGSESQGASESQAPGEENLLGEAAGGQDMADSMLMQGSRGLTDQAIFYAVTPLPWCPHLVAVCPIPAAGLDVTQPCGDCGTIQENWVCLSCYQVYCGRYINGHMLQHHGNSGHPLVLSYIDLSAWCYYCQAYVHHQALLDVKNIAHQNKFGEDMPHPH
Description: Inhibition of human recombinant HDAC6 using [Ac-Leu-Gly-Lys(Ac)-AMC substrate incubated for 15 to 30 mins.

Assay [2] addresses T3, Polyamine deacetylase HDAC10 (Homo sapiens, UniProt Q969S8).
T3 sequence (Q969S8 whole entry): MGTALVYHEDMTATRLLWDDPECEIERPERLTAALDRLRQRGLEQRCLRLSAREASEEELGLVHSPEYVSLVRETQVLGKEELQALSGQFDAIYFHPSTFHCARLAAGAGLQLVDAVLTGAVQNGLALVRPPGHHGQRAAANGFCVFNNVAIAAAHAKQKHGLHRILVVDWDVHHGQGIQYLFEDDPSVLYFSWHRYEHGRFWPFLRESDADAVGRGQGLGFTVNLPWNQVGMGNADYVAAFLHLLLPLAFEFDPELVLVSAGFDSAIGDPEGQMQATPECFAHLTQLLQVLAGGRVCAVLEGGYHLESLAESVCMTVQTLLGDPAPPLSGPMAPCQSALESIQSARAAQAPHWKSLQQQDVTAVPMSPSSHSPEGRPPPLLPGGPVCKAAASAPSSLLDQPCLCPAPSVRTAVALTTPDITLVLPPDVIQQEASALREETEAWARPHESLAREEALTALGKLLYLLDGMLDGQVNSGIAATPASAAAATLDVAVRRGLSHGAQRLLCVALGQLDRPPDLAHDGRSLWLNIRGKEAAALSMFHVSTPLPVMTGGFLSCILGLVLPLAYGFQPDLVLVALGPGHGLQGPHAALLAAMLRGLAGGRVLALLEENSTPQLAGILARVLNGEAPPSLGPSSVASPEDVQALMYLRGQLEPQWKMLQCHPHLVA
Description: Inhibition of human recombinant HDAC10 using Ac-Arg-His-Lys(Ac)-Lys(Ac)-AMC substrate incubated for 15 to 30 mins.

In a further assay the target is T4, Histone deacetylase 11 (Homo sapiens, UniProt Q96DB2).
T4 sequence (Q96DB2 whole entry): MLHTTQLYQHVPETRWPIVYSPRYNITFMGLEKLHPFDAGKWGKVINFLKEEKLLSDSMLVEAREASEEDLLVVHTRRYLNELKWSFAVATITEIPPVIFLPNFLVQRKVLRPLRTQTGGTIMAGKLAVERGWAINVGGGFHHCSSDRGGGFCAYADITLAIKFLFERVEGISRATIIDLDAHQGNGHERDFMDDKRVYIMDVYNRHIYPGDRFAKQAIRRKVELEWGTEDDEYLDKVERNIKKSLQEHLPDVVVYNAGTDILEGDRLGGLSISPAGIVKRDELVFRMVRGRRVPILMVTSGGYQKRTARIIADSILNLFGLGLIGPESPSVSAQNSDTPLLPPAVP
Description: Inhibition of human recombinant HDAC11 using [Ac-Leu-Gly-Lys(Ac)-AMC substrate incubated for 15 to 30 mins.

Assay [3] deals with T5, Histone deacetylase 8 (Homo sapiens) (UniProt Q9BY41).
T5 sequence (whole entry): T1 sequence (Q9BY41 whole entry)
Description: Inhibition of human recombinant HDAC8 at 20 uM using [Ac-Leu-Gly-Lys(Ac)-AMC substrate incubated for 15 to 30 mins. In a few lines: (§1)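 Recombinant human enzyme (HDAC6 2.4 ng/μL; HDAC8 0.2 ng/μL final) in pH 8.0 Tris buffer with BSA. Ac-Leu-Gly-Lys(Ac)-AMC substrate at 20 μM for HDAC6 and 200 μM for HDAC8. Incubated 30 min at 37 °C, then trypsin development 15–30 min at room temperature. Fluorescence read at ex 360/em 460 nm.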

Assay [4] addresses T6, Protein deacetylase HDAC6 (Homo sapiens) (UniProt Q9UBN7).
T6 sequence (whole entry): T2 sequence (Q9UBN7 whole entry)
Description: Inhibition of human recombinant HDAC6 at 20 uM using [Ac-Leu-Gly-Lys(Ac)-AMC substrate incubated for 15 to 30 mins. The method in brief: as §1

The subject of another assay is EB-3. Description: Cytotoxic activity against human EB3 cells assessed as growth inhibition up to 25 uM after 3 days by MTT assay. It counts as functional, cell-based. The method in brief:
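EB-3 (EBV-infected human Burkitt's lymphoma) cells seeded at 2 × 10^4 per well in RPMI-1640 with 10% FCS and 1% penicillin/streptomycin, cultured overnight at 37 °C, 5% CO2, then given compound or DMSO vehicle. 2-fold dilution series from DMSO stocks; 3 days exposure. MTT added for 4 h, formazan dissolved in acidic 2-propanol, A570 minus 630 nm. Three experiments in duplicate.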
(In general: Tetrazolium assays rely on reduction of a dye to a coloured formazan, in cell work by metabolically active cells.)

Assay [5] is described as follows: Cytotoxic activity against human EB3 cells after 3 days by MTT assay. The following applies: EB-3, 72 h. It counts as functional. The method in brief: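 EBV-infected human Burkitt's lymphoma EB-3 cells seeded at 2 × 10^4 cells/well in RPMI-1640 with 10% FCS and 1% penicillin/streptomycin, cultured overnight at 37 °C, 5% CO2. Compounds added as 2-fold dilution series from DMSO stocks, top final concentration 50 or 100 μM; DMSO vehicle control. After 3 days, MTT added for 4 h. Formazan dissolved in acidic 2-propanol, A570 read minus A630. Three experiments in duplicate.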

Chain of Histone deacetylase 3 (O15379 whole entry): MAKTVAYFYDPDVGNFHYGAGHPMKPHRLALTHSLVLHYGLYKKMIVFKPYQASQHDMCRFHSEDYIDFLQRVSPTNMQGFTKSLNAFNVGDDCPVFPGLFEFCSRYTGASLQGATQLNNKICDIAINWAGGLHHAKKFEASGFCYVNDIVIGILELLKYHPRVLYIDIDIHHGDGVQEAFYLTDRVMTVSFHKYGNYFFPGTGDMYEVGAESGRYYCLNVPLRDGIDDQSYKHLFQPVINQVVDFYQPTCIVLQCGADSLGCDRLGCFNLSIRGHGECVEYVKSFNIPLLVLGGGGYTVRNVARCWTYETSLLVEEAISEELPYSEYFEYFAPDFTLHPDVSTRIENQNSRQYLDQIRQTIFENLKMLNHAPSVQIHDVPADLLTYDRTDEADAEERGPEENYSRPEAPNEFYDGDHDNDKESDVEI

In the case of `CC(C)[C@H]1NC(=O)C[C@@H](C/C=C\CCC(=O)O)NC(=O)[C@@H](Cc2ccccc2)NC(=O)[C@@H](C)NC1=O`, the Ki on Histone deacetylase 1 was 600 nM; on Histone deacetylase 2, 900 nM; on Histone deacetylase 3 it was 800 nM; at Histone deacetylase 8 it was “Not Active”; in assay [1], “Not Active”; in [2], 700 nM. Further, the Ki at Histone deacetylase 11 is 1500 nM. Moreover, the inhibition in assay [3] and in assay [4] was under 50% in each case. The “growth inhibition (GI)” value with EB-3 was “inactive”.
`CCC(=O)CCCCC[C@@H]1NC(=O)[C@H]2CCCCN2C(=O)[C@H]([C@@H](C)CC)NC(=O)[C@H](Cc2cn(OC)c3ccccc23)NC1=O` [APICIDIN]: in assay [5], the GI50 came to 800 nM.
